Results: ChEMBL document CHEMBL1146321, “Transformation of mu-opioid receptor agonists into biologically potent mu-opioid receptor antagonists” (Bioorg Med Chem, 2007)
Calls of active or inactive are those of the source.

Legend:
[1] = biological target: T1, Delta-type opioid receptor (Mus musculus, UniProt P32300); assay: Antagonist activity at delta opioid receptor in mouse vas deferens assessed as inhibition of deltorphin 2-induced effect on muscle contractions; type: functional, tissue-based; settings: read-out: pA2 (converted)
[2] = biological target: Opioid receptors; mu & delta (Rattus norvegicus) (UniProt P33533+P33535); assay: Selectivity for rat mu opioid receptor over rat delta opioid receptor; type: protein assay
[3] = biological target: T1, Delta-type opioid receptor; assay: Agonist activity at delta opioid receptor in mouse vas deferens assessed as inhibition of electrically evoked muscle contractions; type: functional, tissue-based
How it was run: (§1)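 Isolated tissue in organ baths of balanced physiological salt buffer, pH 7.5: male Hartley guinea pig ileum myenteric plexus longitudinal muscle (μ) or single mouse vas deferens (δ). Agonist inhibition of electrically evoked contractions; IC50 (nM) from dose–response curves, mean ± SE of five to six separate tissue preparations.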

Mu-type opioid receptor [4] = biological target: Mu-type opioid receptor (Rattus norvegicus, UniProt P33535); assay: Displacement of [3H]DAMGO from mu opioid receptor in rat brain P2 synaptosome; type: tissue-based
[5] = biological target: Delta-type opioid receptor (Mus musculus) (UniProt P32300); assay: Agonist activity at delta opioid receptor in mouse vas deferens assessed as inhibition of electrically evoked muscle contractions at 10000 nM; type: functional, tissue-based
[6] = biological target: Delta-type opioid receptor (Rattus norvegicus, UniProt P33533); assay: Displacement of [3H]deltorphin 2 from delta opioid receptor in rat brain P2 synaptosome; type: tissue-based
Mu-type opioid receptor [7] = biological target: T2, Mu-type opioid receptor (Cavia porcellus, UniProt P97266); assay: Agonist activity at mu opioid receptor in Hartley guinea pig intestine assessed as inhibition of electrically evoked myenteric plexus longitudinal muscle contractions; type: functional, tissue-based; how it was run: as §1
[8] = Ratio of pA2 for delta opioid receptor in MVD to pA2 for mu opioid receptor in GPI; type: functional
[9] = biological target: Mu-type opioid receptor (Cavia porcellus) (UniProt P97266); assay: Agonist activity at mu opioid receptor in Hartley guinea pig intestine assessed as inhibition of electrically evoked myenteric plexus longitudinal muscle contractions at 10000 nM; type: functional, tissue-based
Mu-type opioid receptor [10] = biological target: T2, Mu-type opioid receptor; assay: Antagonist activity at mu opioid receptor in Hartley guinea pig intestine assessed as inhibition of DAMGO-induced effect on myenteric plexus longitudinal muscle contractions; type: functional, tissue-based; settings: read-out: pA2 (converted)
Hippocampus = assay: Inhibition of ethanol-induced frequency of spontaneous inhibitory post-synaptic currents in rat hippocampal neurons by patch clamp technique at 300 nM; type: functional
How it was run: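 Rat hippocampal slices (300 µm), held in oxygenated ACSF 60 min at room temperature. Whole-cell patch clamp of CA1 pyramidal cells at −70 mV. GABAA IPSCs isolated with 50 µM AP5 and 20 µM DNQX. Recording periods of 10 min each: baseline, then 60 mM EtOH, then compound in EtOH. n = 6 slices; paired t-tests.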

Mus musculus [11] = assay: Inhibition of morphine-induced antinociception in mouse at 2.38 ng, icv after 10 mins by hot plate test; type: functional
How it was run: (§2)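 Male mice received morphine 4 mg/kg sc, then test compound icv 5 min later. Hot plate at 55.0 °C; latency to hind-paw licking or shaking, baseline 15 s, cut-off 30 s, read 10 min after icv dosing. Results as %MPE. AD50 is the dose blocking 50% of morphine antinociception at 10 min; 95% confidence limits; n = 10–17 mice per point.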

Mus musculus [12] = assay: Inhibition of morphine-induced spinal antinociception in intracerebroventricularly dosed mouse by tail-flick test; type: functional, organism-based
How it was run: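 Male mice given morphine 4 mg/kg sc, then compound icv 5 min later. Tail-flick latency measured to radiant heat, baseline 2–3 s, cut-off 8 s.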

Mus musculus [13] = assay: Inhibition of morphine-induced antinociception in mouse at 0.148 ng, icv after 10 mins by hot plate test; type: functional, organism-based; how it was run: as §2

T2 sequence (P97266 whole entry): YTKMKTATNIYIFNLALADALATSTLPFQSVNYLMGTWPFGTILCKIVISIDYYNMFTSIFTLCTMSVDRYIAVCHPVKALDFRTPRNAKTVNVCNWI
Sequence of Opioid receptors; mu & delta (Rattus norvegicus) (P33533 whole entry, looked up): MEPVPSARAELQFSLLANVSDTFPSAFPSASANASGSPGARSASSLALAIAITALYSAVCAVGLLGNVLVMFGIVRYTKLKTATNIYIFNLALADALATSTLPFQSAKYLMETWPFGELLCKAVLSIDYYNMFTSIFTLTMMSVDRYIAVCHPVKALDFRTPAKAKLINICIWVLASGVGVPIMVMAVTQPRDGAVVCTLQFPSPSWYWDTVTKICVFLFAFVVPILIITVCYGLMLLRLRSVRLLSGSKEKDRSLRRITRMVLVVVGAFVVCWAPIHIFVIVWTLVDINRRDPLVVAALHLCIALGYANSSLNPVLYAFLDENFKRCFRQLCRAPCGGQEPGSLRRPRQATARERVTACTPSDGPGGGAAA
Sequence of Opioid receptors; mu & delta (Rattus norvegicus) (P33535 whole entry, looked up): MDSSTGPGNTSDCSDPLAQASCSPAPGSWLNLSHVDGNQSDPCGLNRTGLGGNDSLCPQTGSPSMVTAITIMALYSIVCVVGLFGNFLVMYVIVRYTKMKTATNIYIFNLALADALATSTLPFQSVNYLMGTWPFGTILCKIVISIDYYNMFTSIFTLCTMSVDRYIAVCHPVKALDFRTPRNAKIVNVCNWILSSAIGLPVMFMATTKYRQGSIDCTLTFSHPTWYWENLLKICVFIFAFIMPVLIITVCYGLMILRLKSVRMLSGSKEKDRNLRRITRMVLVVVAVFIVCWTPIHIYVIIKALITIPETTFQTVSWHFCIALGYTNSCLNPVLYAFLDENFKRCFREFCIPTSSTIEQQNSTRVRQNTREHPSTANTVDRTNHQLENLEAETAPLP
Sequence of Delta-type opioid receptor (Rattus norvegicus, UniProt P33533) (P33533 whole entry): as the sequence (P33533 whole entry, looked up) above
Sequence of Mu-type opioid receptor (Rattus norvegicus, UniProt P33535) (P33535 whole entry): as the sequence (P33535 whole entry, looked up) above
Sequence of Delta-type opioid receptor (Mus musculus) (P32300 whole entry): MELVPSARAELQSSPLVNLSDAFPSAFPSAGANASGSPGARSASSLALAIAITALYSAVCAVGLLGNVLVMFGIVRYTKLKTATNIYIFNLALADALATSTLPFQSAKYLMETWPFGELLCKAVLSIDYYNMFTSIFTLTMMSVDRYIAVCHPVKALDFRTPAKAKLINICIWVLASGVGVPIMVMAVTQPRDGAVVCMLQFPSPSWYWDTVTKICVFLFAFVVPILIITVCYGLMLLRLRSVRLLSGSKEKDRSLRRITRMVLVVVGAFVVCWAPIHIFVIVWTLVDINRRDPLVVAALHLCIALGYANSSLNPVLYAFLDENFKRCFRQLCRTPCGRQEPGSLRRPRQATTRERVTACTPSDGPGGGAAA
T1 sequence (P32300 whole entry): as above
Sequence of Mu-type opioid receptor (Cavia porcellus) (P97266 whole entry): as the sequence (P97266 whole entry) above

Structure (SMILES) | Kb [1] [nM] | Ratio Ki [2] | IC50 [3] [nM] | Ki (Mu-type opioid receptor [4]) [nM] | inhibition [5] [%] | Ki [6] [nM] | IC50 (Mu-type opioid receptor [7]) [nM] | Ratio pA2 [8] | inhibition [9] [%] | Kb (Mu-type opioid receptor [10]) [nM] | inhibition at 0.3 µM (Hippocampus) [%] | AD50 (Mus musculus [11]) [ng] | Activity (Mus musculus [12]) | Activity (Mus musculus [13])
Cc1cc(O)cc(C)c1C[C@H](N)C(=O)N1CCC[C@H]1C(=O)N[C@@H](Cc1c[nH]c2ccccc12)C(=O)N[C@@H](Cc1ccccc1)C(N)=O | 2.51 | 104 | > 10000 | 0.054 | 21.6 | 5.6 | 0.27 | – | – | – | – | – | – | –
C=CCN[C@@H](Cc1ccc(O)cc1)C(=O)N1CCC[C@H]1C(=O)N[C@@H](Cc1ccccc1)C(=O)N[C@@H](Cc1ccccc1)C(N)=O | – | 57 | – | – | – | – | – | – | – | – | – | – | – | –
C=CCN[C@@H](Cc1c(C)cc(O)cc1C)C(=O)N1CCC[C@H]1C(=O)N[C@@H](Cc1c[nH]c2ccccc12)C(=O)N[C@@H](Cc1ccccc1)C(N)=O | 47.9 | 40 | > 10000 | 0.26 | 37.5 | 10.3 | > 10000 | 7.2 | 49 | 6.61 | 26 | – | – | –
C=CCN1CC[C@]23c4c5ccc(O)c4O[C@H]2C(=O)CC[C@@]3(O)[C@H]1C5 [NALOXONE] | – | – | – | – | – | – | – | – | – | – | – | 2.38 | – | –
C=CCNC(=O)[C@H](Cc1ccccc1)NC(=O)[C@H](Cc1ccccc1)NC(=O)[C@@H]1CCCN1C(=O)[C@H](Cc1ccc(O)cc1)NCC=C | – | 6 | – | – | – | – | – | – | – | – | – | – | – | –
C=CCN[C@@H](Cc1c(C)cc(O)cc1C)C(=O)N1CCC[C@H]1C(=O)N[C@@H](Cc1ccccc1)C(=O)N[C@@H](Cc1ccccc1)C(N)=O | 479 | 1240 | > 10000 | 0.45 | 42.8 | 560 | > 10000 | 186 | 49.3 | 2.57 | – | – | inactive | inactive
